Measured values published in paper PMC2652879 (Clinical cancer research : an official journal of the …, 2008).

Legend:
[1] = AG014447 concentration in tumour biopsy homogenates; assay type: in vivo, human; settings: samples taken 5 hours (24 hr in 3 patients) after administration
[2] = Plasma pharmacokinetics of AG014447; assay type: in vivo, human; settings: for effect of TMZ on pharmacokinetics (interaction): after a single dose or multiple doses
[3] = tested on: PARP; settings: most efficacious dose of AG014699 combined with TMZ; cited from earlier work
[4] = tested on: DNA strand breaks in PBLs; experiment: Alkaline Comet assay for DNA strand breaks in PBLs of patients; assay type: in vivo, human
Method in brief: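 Alkaline Comet assay (modified Olive method) on peripheral blood mononuclear cells, with slides stained with SYBR gold. Blood was sampled in cycle 1 before, 4 h and 24 h after temozolomide, following a daily 30 min IV infusion of test compound. For each sample, 50 cells from two slides were scored for % tail DNA and Olive tail moment, and means were taken. Readings were averaged by dose cohort (up to 6 patients).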

[5] = tested on: advanced solid tumors; experiment: Tumour response by RECIST in phase I patients; assay type: in vivo, human; settings: AG014699 + TMZ
Method in brief: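 Patients with advanced solid tumours received a daily 30 min IV infusion of test compound followed by oral temozolomide for 5 consecutive days, repeated every 28 days. Response was assessed by RECIST every 2 cycles, and patients completing 2 cycles were evaluable.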

[6] = Toxicity / dose limiting toxicity in phase I trial; assay type: in vivo, human; settings: for dose recommended for future studies: combination, x5 every 28 days
[7] = target: T1, PARP (Homo sapiens, UniProt P09874); experiment: PARP activity immunoassay ex vivo in peripheral blood lymphocytes
Method in brief: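 Patients with solid tumours (part 1) got one IV dose of PARP inhibitor on day -7, then temozolomide 100 mg/m2/day x5 q28 days with the inhibitor, over 5 escalating dose levels. PBLs were sampled at baseline, end of infusion, 4-6 h and 24 h on days -7, 1 and 4 of cycle 1, plus day 8 at PID. PAR formation was quantified immunologically ex vivo. PID: maximal (≥50%) activity reduction at 24 h, with no gain over the preceding dose.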

[8] = target: T1, PARP; experiment: PARP activity immunoassay in paired tumour biopsies of melanoma patients; assay type: in vivo
Method in brief: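 Chemonaive melanoma patients (part 2) received PARP inhibitor at PID with temozolomide escalated to at most 200 mg/m2; one extra level used 18 mg/m2 inhibitor plus 200 mg/m2 temozolomide. Paired biopsies were taken at baseline and after the first inhibitor dose (4, 5 or 24 h stated). PAR formation was quantified immunologically ex vivo. Activity was expressed as percentage of the same patient's pre-treatment biopsy.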

[9] = tested on: metastatic melanoma; settings: phase II, AG014699 with TMZ, preliminary results; cited from earlier work
[10] = tested on: SW620 tumours; settings: most efficacious dose of AG014699 combined with TMZ; animals bearing SW620 tumours; cited from earlier work
[11] = cited from earlier work

T1 sequence (P09874 whole entry, the tested form may be a part): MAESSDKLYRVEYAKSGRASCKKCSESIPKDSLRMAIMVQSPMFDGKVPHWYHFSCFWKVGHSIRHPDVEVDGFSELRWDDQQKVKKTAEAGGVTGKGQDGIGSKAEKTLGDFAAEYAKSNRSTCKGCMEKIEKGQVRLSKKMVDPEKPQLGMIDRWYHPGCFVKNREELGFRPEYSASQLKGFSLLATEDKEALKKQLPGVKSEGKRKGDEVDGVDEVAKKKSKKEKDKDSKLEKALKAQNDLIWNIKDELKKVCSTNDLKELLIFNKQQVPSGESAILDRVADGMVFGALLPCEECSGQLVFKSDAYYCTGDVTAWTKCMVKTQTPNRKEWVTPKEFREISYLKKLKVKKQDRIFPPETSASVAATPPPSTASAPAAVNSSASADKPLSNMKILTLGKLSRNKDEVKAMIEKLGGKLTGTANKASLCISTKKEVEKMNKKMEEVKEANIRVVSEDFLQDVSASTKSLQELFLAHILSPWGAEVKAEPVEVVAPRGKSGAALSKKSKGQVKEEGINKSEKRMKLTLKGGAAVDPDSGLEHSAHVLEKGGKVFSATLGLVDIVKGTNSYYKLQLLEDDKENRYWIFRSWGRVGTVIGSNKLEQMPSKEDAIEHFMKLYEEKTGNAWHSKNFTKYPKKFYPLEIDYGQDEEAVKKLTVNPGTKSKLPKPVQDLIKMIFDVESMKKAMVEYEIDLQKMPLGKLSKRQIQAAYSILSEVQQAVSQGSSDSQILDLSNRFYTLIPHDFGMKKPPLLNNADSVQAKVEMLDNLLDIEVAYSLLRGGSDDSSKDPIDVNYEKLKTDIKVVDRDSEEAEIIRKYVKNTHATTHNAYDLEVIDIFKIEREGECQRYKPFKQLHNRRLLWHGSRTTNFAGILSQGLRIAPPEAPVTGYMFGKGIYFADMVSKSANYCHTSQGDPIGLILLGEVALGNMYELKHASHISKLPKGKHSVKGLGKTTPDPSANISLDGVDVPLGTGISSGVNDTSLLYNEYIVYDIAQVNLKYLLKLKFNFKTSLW

Question: Which results are given for `CNCc1ccc(-c2[nH]c3cc(F)cc4c3c2CCNC4=O)cc1` [AG014447]?
Answer: concentration in tumour biopsy homogenates, range [1]: 5-110 ng/g tumour protein; effect of TMZ on pharmacokinetics (interaction) ([2]; listed as AG-014447): no evidence that TMZ has an effect; mean terminal half-life (CV%) ([2]; mean for the treated population): 9.5 (50.4) hours

Question: Which results are given for `CNCc1ccc(-c2[nH]c3cc(F)cc4c3c2CCNC4=O)cc1` [AG014699]?
Answer: xenograft PARP inhibition [3]: 50%; mean increase in Comet tail size at 24 h vs 4 h ([4]; Day 1, PARP inhibitory doses (12-18 mg/m^2) with TMZ, p=0.03): 3%; mean decrease in Comet tail size at 24 h vs 4 h ([4]; Day 1, lower doses (1-8 mg/m^2) with TMZ): 8%; DNA single strand breaks (SSB) ([4]; all patients treated at PID): increases in DNA SSB; DNA damage in PBLs (Comet analysis) ([4]; patients treated with AG014699 and TMZ): evidence of DNA damage in all patients; tumour response in patients with metastatic melanoma ([5]; no prior chemotherapy for melanoma): one documented complete and one partial response; tumour response in a patient with a desmoid tumour ([5]; previously treated with surgery and imatinib): a further partial response; pharmacokinetic linearity ([2]; 1-18 mg/m^2, 30 minute IV infusion): linear; exposure (AUC0-24hr) in predicted extensive vs poor CYP2D6 metabolism ([2]; CYP2D6 genotype *4,*4 vs wild type/heterozygous): similar; effect of TMZ on pharmacokinetics (interaction) [2]: no interaction; t^1/2 mean ([2]; cohort 2, 699 dose 2 mg/m^2 (n=3), TMZ dose 100, day 1): 3.8 h; t^1/2 mean ([2]; cohort 2, 699 dose 2 mg/m^2 (n=3), TMZ dose 100, day 4): 8.0 h; t^1/2 mean ([2]; cohort 2, 699 dose 2 mg/m^2 (n=3), TMZ dose 100, day -7): 6.9 h; t^1/2 mean ([2]; cohort 3, 699 dose 4 mg/m^2 (n=3), TMZ dose 100, day 1): 10.6 h; t^1/2 mean ([2]; cohort 3, 699 dose 4 mg/m^2 (n=3), TMZ dose 100, day 4): 10.9 h; t^1/2 mean ([2]; cohort 3, 699 dose 4 mg/m^2 (n=3), TMZ dose 100, day -7): 23.2 h; t^1/2 mean ([2]; cohort 4, 699 dose 8 mg/m^2 (n=4), TMZ dose 100, day 1): 13.9 h; t^1/2 mean ([2]; cohort 4, 699 dose 8 mg/m^2 (n=4), TMZ dose 100, day 4): 18.3 h; t^1/2 mean ([2]; cohort 4, 699 dose 8 mg/m^2 (n=4), TMZ dose 100, day -7): 19.9 h; t^1/2 mean ([2]; cohort 5-8, 699 dose 12 mg/m^2 (n=12), TMZ dose 100-200, day 1): 15.0 h; t^1/2 mean ([2]; cohort 5-8, 699 dose 12 mg/m^2 (n=12), TMZ dose 100-200, day 4): 16.8 h; t^1/2 mean ([2]; cohort 5-8, 699 dose 12 mg/m^2 (n=12), TMZ dose 100-200, day -7): 11.5 h; t^1/2 mean ([2]; cohort 9, 699 dose 18 mg/m^2 (n=6), TMZ dose 200, day 1): 16.0 h; t^1/2 mean ([2]; cohort 9, 699 dose 18 mg/m^2 (n=6), TMZ dose 200, day 4): 15.2 h; t^1/2 mean ([2]; cohort 9, 699 dose 18 mg/m^2 (n=6), TMZ dose 200, day -7): 13.1 h; inter-subject variability of normalized AUC0-24h ([2]; normalized for actual dose and for mg/m^2 dose (both cases)): 54%; dose limiting toxicity observed ([6]; AG014699 18 mg/m^2/day given with TMZ 200 mg/m^2/day): Myelosuppression; DLTs and other grade 3/4 toxicity ([6]; Part 1 cohort 1, AG014699 1 mg/m^2 + TMZ 100 mg/m^2, 3 patients, 30 cycles): None; DLTs and other grade 3/4 toxicity ([6]; Part 1 cohort 2, AG014699 2 mg/m^2 + TMZ 100 mg/m^2, 4 patients, 11 cycles): None; DLTs and other grade 3/4 toxicity ([6]; Part 1 cohort 3, AG014699 4 mg/m^2 + TMZ 100 mg/m^2, 4 patients, 20 cycles): None; DLTs and other grade 3/4 toxicity ([6]; Part 1 cohort 4, AG014699 8 mg/m^2 + TMZ 100 mg/m^2, 4 patients, 5 cycles): None; DLTs and other grade 3/4 toxicity ([6]; Part 1 cohort 5, AG014699 12 mg/m^2 + TMZ 100 mg/m^2, 3 patients, 11 cycles): None; DLTs and other grade 3/4 toxicity ([6]; Part 2 cohort 6, AG014699 12 mg/m^2 + TMZ 135 mg/m^2, 3 patients, 6 cycles): None; DLTs and other grade 3/4 toxicity ([6]; Part 2 cohort 7, AG014699 12 mg/m^2 + TMZ 170 mg/m^2, 3 patients, 10 cycles): None; DLTs and other grade 3/4 toxicity ([6]; Part 2 cohort 8, AG014699 12 mg/m^2 + TMZ 200 mg/m^2, 3 patients, 16 cycles): None; Recommended dose ([6]; combination with temozolomide): 12 mg/m^2; dose recommended for future studies [6]: 12 mg/m^2/day; DLT ([6]; part 2, PARP inhibitory dose of AG014699 with 200 mg/m^2 temozolomide): without DLT; tolerability of the combination with temozolomide ([6]; patients, no toxic deaths): well tolerated; toxicity attributable to AG014699 alone ([6]; patients, single agent): No toxicity of any kind; PBL PARP enzyme activity recovered, of baseline ([7]; 12 mg/m^2/day, cycle 1 day 8, 72 hours after the last dose): ~50%; PARP inhibition in PBLs ([7]; all AG014699 dose levels, at the end of infusion): > 90%; inhibition of PBL PARP activity ([7]; at PID 12 mg/m^2): 74 -97%; PARP-inhibitory dose (PID) ([7]; based on PBL (surrogate tissue) PARP inhibition, with TMZ 100 mg/m^2 daily x 5): 12 mg/m^2; recovery of PBL PARP activity over 24 hours ([7]; doses above 8 mg/m^2): no recovery was observed; recovery of PBL PARP activity over 24 hours ([7]; lower dose levels): recovery of enzyme activity over 24 hours; PARP-inhibitory dose (PID) ([7]; part 1, 5 dose levels, TMZ 100 mg/m^2/day): 12 mg/m^2/day; Mean tumor PARP inhibition ([8]; at 5 hours): 92%; tumor PARP inhibition, range ([8]; at 5 hours): 46 - 97%; PARP inhibition in paired tumour biopsies ([8]; part 2, all biopsies, 12 and 18 mg/m^2): > 50%; partial response rate [9]: 17%; patients having stable disease for 6 months or more [9]: 17%; antitumour efficacy [10]: cures were seen

Question: With `Cn1nnc2c(C(N)=O)ncn2c1=O` [Temozolomide, reference compound] as the molecule, how does the Recommended dose ([6]; combination with AG014699) read?
Answer: 200 mg/m2

Question: What about the “dose recommended for future studies” value [6] of the same molecule?
Answer: 200 mg/m^2/day

Question: And the tolerability ([11]; TMZ 200 mg/m^2/day)?
Answer: well tolerated

Question: What about the toxicity ([11]; TMZ 225 mg/m^2/day) of the same molecule?
Answer: significant myelosuppression
